Test results from ChEMBL document CHEMBL1128419, “Orally active beta-lactam inhibitors of human leukocyte elastase. 3. Stereospecific synthesis and structure-activity relationships for 3,3-dialkylazetidin-2-ones” (J Med Chem, 1995).

How the values were obtained:
[1] = biological target: T1, Neutrophil elastase (Homo sapiens) (UniProt P08246); assay: Compound at an peroral dose of 30 mpk was tested for the inhibition of HLE-induced lung hemorrhage in hamsters; format: functional
T1 sequence (whole entry): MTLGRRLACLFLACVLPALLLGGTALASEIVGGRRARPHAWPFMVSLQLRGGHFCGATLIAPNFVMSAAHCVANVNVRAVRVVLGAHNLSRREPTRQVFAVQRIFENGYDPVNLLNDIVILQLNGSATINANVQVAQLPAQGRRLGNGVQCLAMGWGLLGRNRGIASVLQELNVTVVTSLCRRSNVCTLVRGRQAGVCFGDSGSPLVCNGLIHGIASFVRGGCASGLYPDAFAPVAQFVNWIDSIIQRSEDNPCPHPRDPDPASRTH
Procedure, shortened: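 Hamster lung hemorrhage screen: 30 mg/kg given orally as Methocel suspension 30 min before intratracheal instillation of 50 units HLE/animal; sacrifice at 3 h, saline lung lavage, hemoglobin measured at 414 nm; % inhibition versus vehicle-treated animals, averaged over three animals per dose and time.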

[2] = biological target: T1, Neutrophil elastase (Homo sapiens); assay: In vitro inhibition of human leukocyte elastase (HLE), and the Kobs[I] is the second-order rate constant for the time dependent inactivation of HLE by the compound.
Neutrophil elastase = biological target: T2, Neutrophil elastase (Homo sapiens, UniProt P08246); assay: In vitro human leukocyte elastase (HLE) inhibition, and the Kobs[I] is the second-order rate constant for the time dependent inactivation of HLE by the compound.
T2 sequence (P08246 whole entry): T1 sequence (whole entry)

Cricetinae gen. sp. [3] = assay: Compound at an peroral dose of 100 mpk was tested for the inhibition of HLE-induced lung hemorrhage in hamsters; format: functional, Cricetulus griseus; conditions: po
Cricetinae gen. sp. [4] = assay: Oral effective dose required to inhibit HLE-induced lung hemorrhage in hamster; format: functional, Cricetulus griseus
Procedure, shortened: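 Oral doses of 30, 10, 3, 1 (and 0.3) mg/kg as Methocel suspension given 30 min before intratracheal instillation of 50 units HLE/animal in hamsters; lungs lavaged 3 h later, hemoglobin read at 414 nm; % inhibition versus vehicle used to fit a dose-response curve for ED50.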

inhibition [1]	K obs / 1 [2]	Ki (Neutrophil elastase)	Compound	inhibition in vivo at 100 mg/kg (Cricetinae gen. sp. [3])	ED50 (Cricetinae gen. sp. [4])
46%	1900 M⁻¹ s⁻¹	–	CC[C@@]1(COC)C(=O)N(C(=O)NCc2ccccc2)[C@H]1Oc1ccc(C(=O)O)cc1	–	–
56%	2800 M⁻¹ s⁻¹	–	C=CC[C@]1(CC)C(=O)N(C(=O)NCc2ccccc2)[C@H]1Oc1ccc(C(=O)O)cc1	–	–
52%	3300 M⁻¹ s⁻¹	–	CCC[C@@]1(CC)C(=O)N(C(=O)NCc2ccccc2)[C@H]1Oc1ccc(C(=O)O)cc1	–	–
36%	4400 M⁻¹ s⁻¹	–	CCCC[C@]1(CC)C(=O)N(C(=O)NCc2ccccc2)[C@H]1Oc1ccc(C(=O)O)cc1	–	–
–	–	51 µM	CCC[C@@]1(C)C(=O)N(C(=O)NCc2ccccc2)[C@@H]1Oc1ccc(C(=O)O)cc1	–	–
–	1900 M⁻¹ s⁻¹	–	CCC[C@@]1(C)C(=O)N(C(=O)NCc2ccccc2)[C@H]1Oc1ccc(C(=O)O)cc1	49%	–
–	200 M⁻¹ s⁻¹	–	CC[C@]1(C)C(=O)N(C(=O)NCc2ccccc2)[C@@H]1Oc1ccc(C(=O)O)cc1	–	–
78%	5200 M⁻¹ s⁻¹	–	CCCC1(CC)C(=O)N(C(=O)NCc2ccccc2)C1Oc1ccc(C(=O)O)cc1 (stereo not drawn)	–	–
–	220 M⁻¹ s⁻¹	–	CC[C@@]1(C)C(=O)N(C(=O)NCc2ccccc2)[C@@H]1Oc1ccc(C(=O)O)cc1	–	–
56%	2500 M⁻¹ s⁻¹	–	CCCC1(CCC)C(=O)N(C(=O)NCc2ccccc2)C1Oc1ccc(C(=O)O)cc1 (stereo not drawn)	–	–
51%	2000 M⁻¹ s⁻¹	–	C=CC[C@@]1(CC)C(=O)N(C(=O)NCc2ccccc2)[C@H]1Oc1ccc(C(=O)O)cc1	–	–

More lines, now with the values behind:

Compound	inhibition [1]	K obs / 1 [2]	Ki (Neutrophil elastase)	inhibition in vivo at 100 mg/kg (Cricetinae gen. sp. [3])	ED50 (Cricetinae gen. sp. [4])
CC[C@@]1(C(C)C)C(=O)N(C(=O)NCc2ccccc2)[C@H]1Oc1ccc(C(=O)O)cc1	13%	10 M⁻¹ s⁻¹	–	–	–
CC[C@H](NC(=O)N1C(=O)[C@](C)(CC)[C@@H]1Oc1ccc(C(=O)O)cc1)c1ccccc1	22%	4700 M⁻¹ s⁻¹	–	–	–
CC1(C)C(=O)N(C(=O)NCc2ccccc2)C1Oc1ccc(C(=O)O)cc1 (stereo not drawn)	–	280 M⁻¹ s⁻¹	–	–	–
CC[C@@]1(C)C(=O)N(C(=O)N[C@H](C)c2ccccc2)[C@@H]1Oc1ccc(C(=O)O)cc1	–	400 M⁻¹ s⁻¹	–	–	–
CC[C@@]1(C)C(=O)N(C(=O)NCc2ccccc2)[C@H]1Oc1ccc(C(=O)O)cc1	70%	2000 M⁻¹ s⁻¹	–	–	–
C[C@]1(Oc2ccc(C(=O)O)cc2)N(C(=O)NCc2ccccc2)C(=O)C12CCCC2	8%	1900 M⁻¹ s⁻¹	–	–	–
CCC1(CC)C(=O)N(C(=O)NCc2ccccc2)[C@]1(C)Oc1ccc(C(=O)O)cc1	59%	1500 M⁻¹ s⁻¹	–	–	–
CC(C)[C@@]1(C)C(=O)N(C(=O)NCc2ccccc2)[C@H]1Oc1ccc(C(=O)O)cc1	–	21 M⁻¹ s⁻¹	–	–	–
CCC[C@]1(CC)C(=O)N(C(=O)N[C@H](CC)c2ccccc2)[C@H]1Oc1ccc(C(=O)O)cc1	52%	35500 M⁻¹ s⁻¹	–	–	–
CC[C@@]1(C)C(=O)N(C(=O)N[C@H](C)c2ccccc2)[C@H]1Oc1ccc(C(=O)O)cc1	82%	15200 M⁻¹ s⁻¹	–	–	–
CC[C@]1(C)C(=O)N(C(=O)NCc2ccccc2)[C@H]1Oc1ccc(C(=O)O)cc1	–	160 M⁻¹ s⁻¹	–	–	–
CCC(C)[C@]1(CC)C(=O)N(C(=O)NCc2ccccc2)[C@H]1Oc1ccc(C(=O)O)cc1 (stereo partly drawn)	23%	1200 M⁻¹ s⁻¹	–	–	–
CCC[C@]1(CC)C(=O)N(C(=O)N[C@H](C)c2ccccc2)[C@H]1Oc1ccc(C(=O)O)cc1	61%	4500 M⁻¹ s⁻¹	–	–	–
CC[C@@]1(C)C(=O)N(C(=O)N[C@@H](C)c2ccccc2)[C@H]1Oc1ccc(C(=O)O)cc1	13%	4800 M⁻¹ s⁻¹	–	–	–
CC[C@@H](NC(=O)N1C(=O)[C@](C)(CC)[C@@H]1Oc1ccc(C(=O)O)cc1)c1ccccc1	98%	91000 M⁻¹ s⁻¹	–	–	3.7 mg/kg
CCC[C@@H](NC(=O)N1C(=O)[C@@](CC)(CCC)[C@@H]1Oc1ccc(C(=O)O)cc1)c1ccccc1	53%	60000 M⁻¹ s⁻¹	–	–	–
CCC[C@@H](NC(=O)N1C(=O)[C@](C)(CC)[C@@H]1Oc1ccc(C(=O)O)cc1)c1ccccc1	94%	152000 M⁻¹ s⁻¹	–	–	1.5 mg/kg
CC[C@]1(Cc2ccccc2)C(=O)N(C(=O)NCc2ccccc2)[C@H]1Oc1ccc(C(=O)O)cc1	–	90 M⁻¹ s⁻¹	–	–	–
CC[C@@]1(Cc2ccccc2)C(=O)N(C(=O)NCc2ccccc2)[C@H]1Oc1ccc(C(=O)O)cc1	–	84 M⁻¹ s⁻¹	–	–	–
